Measured values as given in ChEMBL document CHEMBL1152541, “Staurosporine tethered peptide ligands that target cAMP-dependent protein kinase (PKA): optimization and selectivity profiling” (Bioorg Med Chem, 2009).
*1 amine or outer side, *2 acyl side, *3 side chain or, on linkers, in order; H or OH if unused. Where a SMILES comes first, the peptide text is derived from it. Bridges are numbered along the chain shown (N, C = ends). [ ]: non-standard residue; d: D form. The star is where a group is joined. Staurosporine = CO[C@@H]1[C@H](N(C)*)C[C@H]2O[C@]1(C)n1c3ccccc3c3c4c(c5c6ccccc6n2c5c31)C(=O)NC4; Suc = O=C(CCC(=O)[*:2])[*:1]; Dap = NC[C@H](N)C(=O)O; βAla = NCCC(=O)O

Columns and labels:
[1] = biological target: Receptor-type tyrosine-protein kinase FLT3 (Homo sapiens) (UniProt P36888); assay: Binding affinity to human FLT3 at 500 nM by cell-based competition binding assay relative to control in presence of DTT
Outline: (§1)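 Commercial (Ambit) competitive kinase-binding panel of 90 kinases measured the binding profile. Run under reducing conditions of 7.5 mM DTT. Binding is expressed relative to control.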

[2] = biological target: Mitogen-activated protein kinase 3 (Homo sapiens) (UniProt P27361); assay: Binding affinity to human ERK1 at 500 nM by cell-based competition binding assay relative to control in presence of DTT; outline: as §1
[3] = biological target: Angiopoietin-1 receptor (Homo sapiens) (UniProt Q02763); assay: Binding affinity to human TIE2 at 500 nM by cell-based competition binding assay relative to control in presence of DTT
Angiopoietin-1 receptor (Homo sapiens), sequence (Q02763 whole entry): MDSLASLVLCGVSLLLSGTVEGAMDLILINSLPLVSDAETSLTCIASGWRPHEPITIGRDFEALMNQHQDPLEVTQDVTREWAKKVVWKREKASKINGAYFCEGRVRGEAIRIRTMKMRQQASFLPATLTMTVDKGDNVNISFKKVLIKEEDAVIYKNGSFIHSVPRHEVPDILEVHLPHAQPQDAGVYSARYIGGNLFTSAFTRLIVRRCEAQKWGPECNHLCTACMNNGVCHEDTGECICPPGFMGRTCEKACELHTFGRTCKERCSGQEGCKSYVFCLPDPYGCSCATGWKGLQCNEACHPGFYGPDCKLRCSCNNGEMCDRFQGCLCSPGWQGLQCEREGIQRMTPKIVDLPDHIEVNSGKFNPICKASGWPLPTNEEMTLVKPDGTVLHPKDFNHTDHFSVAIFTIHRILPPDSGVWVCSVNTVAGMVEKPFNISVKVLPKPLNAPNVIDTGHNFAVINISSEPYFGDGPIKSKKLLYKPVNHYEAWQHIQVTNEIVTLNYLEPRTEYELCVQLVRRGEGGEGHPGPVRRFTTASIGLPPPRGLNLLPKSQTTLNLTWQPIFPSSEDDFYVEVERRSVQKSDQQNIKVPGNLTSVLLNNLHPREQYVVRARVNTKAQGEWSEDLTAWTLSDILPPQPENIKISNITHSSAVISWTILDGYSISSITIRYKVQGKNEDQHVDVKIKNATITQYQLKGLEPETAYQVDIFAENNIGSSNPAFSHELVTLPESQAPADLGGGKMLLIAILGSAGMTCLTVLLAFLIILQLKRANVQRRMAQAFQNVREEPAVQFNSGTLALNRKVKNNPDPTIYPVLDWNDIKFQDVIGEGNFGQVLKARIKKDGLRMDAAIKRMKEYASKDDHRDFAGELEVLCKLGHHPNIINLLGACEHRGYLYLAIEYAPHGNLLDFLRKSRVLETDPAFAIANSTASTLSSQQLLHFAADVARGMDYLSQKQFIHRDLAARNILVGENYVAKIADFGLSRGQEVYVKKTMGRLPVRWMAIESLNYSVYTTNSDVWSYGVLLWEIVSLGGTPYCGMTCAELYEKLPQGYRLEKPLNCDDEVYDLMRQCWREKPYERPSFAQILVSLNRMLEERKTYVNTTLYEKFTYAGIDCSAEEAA

[4] = biological target: T1, NUAK family SNF1-like kinase 2 (Homo sapiens) (UniProt Q9H093); assay: Binding affinity to human SNARK at 500 nM by cell-based competition binding assay relative to control in presence of DTT
T1 sequence (whole entry): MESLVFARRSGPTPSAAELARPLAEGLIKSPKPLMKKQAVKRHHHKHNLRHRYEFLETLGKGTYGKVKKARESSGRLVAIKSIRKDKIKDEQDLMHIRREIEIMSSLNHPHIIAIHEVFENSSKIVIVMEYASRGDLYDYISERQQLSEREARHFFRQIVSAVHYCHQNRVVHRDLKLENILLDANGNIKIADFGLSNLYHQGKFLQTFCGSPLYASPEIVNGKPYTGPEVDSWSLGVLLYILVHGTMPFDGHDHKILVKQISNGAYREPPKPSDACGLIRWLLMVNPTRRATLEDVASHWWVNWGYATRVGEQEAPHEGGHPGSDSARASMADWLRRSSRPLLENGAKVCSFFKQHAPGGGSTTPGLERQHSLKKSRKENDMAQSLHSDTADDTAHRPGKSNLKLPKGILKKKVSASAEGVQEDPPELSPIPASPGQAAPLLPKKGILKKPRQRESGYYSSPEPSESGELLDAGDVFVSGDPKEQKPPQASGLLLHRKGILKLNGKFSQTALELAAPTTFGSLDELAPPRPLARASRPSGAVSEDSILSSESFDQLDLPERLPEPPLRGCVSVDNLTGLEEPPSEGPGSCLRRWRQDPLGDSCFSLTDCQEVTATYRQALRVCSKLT

[5] = biological target: Cyclin-dependent kinase 19 (Homo sapiens) (UniProt Q9BWU1); assay: Binding affinity to human CDK11 at 500 nM by cell-based competition binding assay relative to control in presence of DTT
Outline: (§2)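 Kinase binding profiling ran on a commercial (Ambit) competitive binding screen against a panel of 90 kinases. The screen used reducing conditions with 7.5 mM DTT. To withstand the DTT, the bivalent ligand was tested as its amide isostere, with the disulfide replaced. A staurosporine derivative carrying a 3 β-alanine linker was run as the reference compound.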

[6] = biological target: Serine/threonine-protein kinase PAK 2 (Homo sapiens) (UniProt Q13177); assay: Binding affinity to human PAK2 at 500 nM by cell-based competition binding assay relative to control in presence of DTT
Serine/threonine-protein kinase PAK 2 (Homo sapiens), sequence (Q13177 whole entry, canonical isoform): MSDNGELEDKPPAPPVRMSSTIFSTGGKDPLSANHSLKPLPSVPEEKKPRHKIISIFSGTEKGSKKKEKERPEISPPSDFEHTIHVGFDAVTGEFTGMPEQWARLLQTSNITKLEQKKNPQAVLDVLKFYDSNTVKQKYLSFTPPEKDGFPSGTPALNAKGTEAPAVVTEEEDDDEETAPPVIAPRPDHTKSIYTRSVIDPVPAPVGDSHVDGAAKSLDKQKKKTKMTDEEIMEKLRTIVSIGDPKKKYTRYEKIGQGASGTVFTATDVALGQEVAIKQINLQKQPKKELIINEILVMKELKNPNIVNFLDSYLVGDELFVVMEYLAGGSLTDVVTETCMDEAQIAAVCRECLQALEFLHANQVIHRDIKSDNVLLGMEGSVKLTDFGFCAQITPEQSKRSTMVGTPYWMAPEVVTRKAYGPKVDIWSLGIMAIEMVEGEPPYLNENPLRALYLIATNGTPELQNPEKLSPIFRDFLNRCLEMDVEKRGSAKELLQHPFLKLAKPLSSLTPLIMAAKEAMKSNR

[7] = biological target: Casein kinase I isoform gamma-2 (Homo sapiens) (UniProt P78368); assay: Binding affinity to human CSNK1G2 at 200 nM by cell-based competition binding assay relative to control in presence of DTT; outline: as §1
Casein kinase I isoform gamma-2 (Homo sapiens), sequence (P78368 whole entry, looked up, canonical isoform): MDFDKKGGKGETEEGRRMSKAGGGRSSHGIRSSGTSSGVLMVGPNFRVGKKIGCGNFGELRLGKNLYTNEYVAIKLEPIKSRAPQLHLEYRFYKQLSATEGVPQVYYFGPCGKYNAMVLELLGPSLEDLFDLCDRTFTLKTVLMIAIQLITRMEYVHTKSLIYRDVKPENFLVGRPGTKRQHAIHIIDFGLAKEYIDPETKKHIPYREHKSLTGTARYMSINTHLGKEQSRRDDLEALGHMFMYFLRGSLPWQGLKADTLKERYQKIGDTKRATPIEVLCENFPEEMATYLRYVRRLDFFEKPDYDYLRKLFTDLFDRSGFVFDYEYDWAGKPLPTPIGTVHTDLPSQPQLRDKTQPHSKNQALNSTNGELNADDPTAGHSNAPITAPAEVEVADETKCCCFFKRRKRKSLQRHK

[8] = biological target: Serine/threonine-protein kinase B-raf (Homo sapiens) (UniProt P15056); assay: Binding affinity to human BRAF at 50 nM by cell-based competition binding assay relative to control in presence of DTT; outline: as §2
Serine/threonine-protein kinase B-raf (Homo sapiens), sequence (P15056 whole entry): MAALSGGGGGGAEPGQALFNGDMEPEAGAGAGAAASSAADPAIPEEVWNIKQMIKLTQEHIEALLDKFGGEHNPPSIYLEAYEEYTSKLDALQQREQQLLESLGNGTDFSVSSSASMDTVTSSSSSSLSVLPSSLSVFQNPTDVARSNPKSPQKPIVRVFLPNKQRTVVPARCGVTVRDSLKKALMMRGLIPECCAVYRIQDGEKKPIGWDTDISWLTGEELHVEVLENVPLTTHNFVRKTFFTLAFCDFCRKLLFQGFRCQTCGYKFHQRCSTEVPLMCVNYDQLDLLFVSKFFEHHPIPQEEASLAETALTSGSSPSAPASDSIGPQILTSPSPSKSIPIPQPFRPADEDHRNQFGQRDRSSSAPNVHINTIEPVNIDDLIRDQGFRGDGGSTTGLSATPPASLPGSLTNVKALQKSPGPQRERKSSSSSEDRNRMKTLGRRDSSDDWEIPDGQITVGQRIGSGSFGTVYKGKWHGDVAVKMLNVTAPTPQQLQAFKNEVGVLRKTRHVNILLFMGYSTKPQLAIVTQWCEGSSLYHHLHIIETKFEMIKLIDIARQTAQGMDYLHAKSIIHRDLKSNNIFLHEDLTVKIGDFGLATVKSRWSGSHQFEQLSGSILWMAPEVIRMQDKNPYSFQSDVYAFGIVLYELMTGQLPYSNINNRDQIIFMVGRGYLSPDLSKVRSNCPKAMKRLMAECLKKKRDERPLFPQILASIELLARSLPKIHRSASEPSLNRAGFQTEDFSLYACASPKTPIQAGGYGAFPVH

[9] = biological target: T1, NUAK family SNF1-like kinase 2 (Homo sapiens); assay: Binding affinity to human SNARK at 50 nM by cell-based competition binding assay relative to control in presence of DTT
[10] = biological target: Mitogen-activated protein kinase 8 (Homo sapiens) (UniProt P45983); assay: Binding affinity to human JNK1 at 50 nM by cell-based competition binding assay relative to control in presence of DTT
Outline: (§3)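 Competition binding screen (Ambit) across a panel of 90 kinases, scoring test ligand displacement of each kinase's binding relative to control. The screen ran under reducing conditions with 7.5 mM DTT.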

[11] = biological target: Serine/threonine-protein kinase PAK 1 (Homo sapiens) (UniProt Q13153); assay: Binding affinity to human PAK1 at 50 nM by cell-based competition binding assay relative to control in presence of DTT
Serine/threonine-protein kinase PAK 1 (Homo sapiens), sequence (Q13153 whole entry): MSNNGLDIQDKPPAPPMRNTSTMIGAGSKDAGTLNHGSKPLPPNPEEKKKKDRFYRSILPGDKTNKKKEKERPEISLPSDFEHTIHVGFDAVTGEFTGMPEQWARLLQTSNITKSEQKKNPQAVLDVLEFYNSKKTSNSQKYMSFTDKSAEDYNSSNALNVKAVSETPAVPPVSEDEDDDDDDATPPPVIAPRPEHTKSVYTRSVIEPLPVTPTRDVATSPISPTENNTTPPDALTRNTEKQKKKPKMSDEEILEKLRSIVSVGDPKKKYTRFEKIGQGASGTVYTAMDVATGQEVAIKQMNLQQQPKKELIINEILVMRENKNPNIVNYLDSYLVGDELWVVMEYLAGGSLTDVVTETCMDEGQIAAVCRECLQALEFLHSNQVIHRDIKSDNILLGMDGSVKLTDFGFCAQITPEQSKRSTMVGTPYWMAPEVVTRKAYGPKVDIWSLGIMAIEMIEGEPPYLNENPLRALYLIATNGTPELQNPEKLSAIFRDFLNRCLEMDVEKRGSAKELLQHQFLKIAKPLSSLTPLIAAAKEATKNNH

[12] = biological target: T2, Serine/threonine-protein kinase DCLK1 (Homo sapiens) (UniProt O15075); assay: Binding affinity to human DCAMKL1 at 50 nM by cell-based competition binding assay relative to control in presence of DTT; outline: as §1
T2 sequence (whole entry): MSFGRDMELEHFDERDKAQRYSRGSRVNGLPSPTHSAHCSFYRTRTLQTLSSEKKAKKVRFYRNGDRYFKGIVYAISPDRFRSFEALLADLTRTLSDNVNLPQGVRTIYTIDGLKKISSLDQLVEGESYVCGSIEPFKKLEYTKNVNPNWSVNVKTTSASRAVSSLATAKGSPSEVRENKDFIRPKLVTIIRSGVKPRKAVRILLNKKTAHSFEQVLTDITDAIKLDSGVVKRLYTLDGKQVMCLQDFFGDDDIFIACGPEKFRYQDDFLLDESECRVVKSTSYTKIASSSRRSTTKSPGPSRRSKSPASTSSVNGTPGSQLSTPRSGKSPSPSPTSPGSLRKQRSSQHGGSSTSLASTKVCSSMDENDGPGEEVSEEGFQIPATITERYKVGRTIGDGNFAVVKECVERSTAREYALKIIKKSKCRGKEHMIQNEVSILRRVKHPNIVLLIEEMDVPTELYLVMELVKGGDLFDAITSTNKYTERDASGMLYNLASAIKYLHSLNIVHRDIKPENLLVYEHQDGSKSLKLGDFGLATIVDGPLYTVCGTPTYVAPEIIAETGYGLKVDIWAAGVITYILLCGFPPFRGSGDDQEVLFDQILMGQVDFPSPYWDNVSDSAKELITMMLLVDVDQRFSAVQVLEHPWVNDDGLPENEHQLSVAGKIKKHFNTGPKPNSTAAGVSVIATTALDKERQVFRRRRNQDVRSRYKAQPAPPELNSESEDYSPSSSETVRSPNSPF

[13] = biological target: Serine/threonine-protein kinase PLK3 (Homo sapiens) (UniProt Q9H4B4); assay: Binding affinity to human PLK3 at 50 nM by cell-based competition binding assay relative to control in presence of DTT
[14] = biological target: Casein kinase I isoform gamma-2 (Homo sapiens) (UniProt P78368); assay: Binding affinity to human CSNK1G2 at 50 nM by cell-based competition binding assay relative to control in presence of DTT; outline: as §1
[15] = biological target: RAC-beta serine/threonine-protein kinase (Homo sapiens) (UniProt P31751); assay: Binding affinity to human AKT2 at 50 nM by cell-based competition binding assay relative to control in presence of DTT; outline: as §2
RAC-beta serine/threonine-protein kinase (Homo sapiens), sequence (P31751 whole entry, the tested form may be a part): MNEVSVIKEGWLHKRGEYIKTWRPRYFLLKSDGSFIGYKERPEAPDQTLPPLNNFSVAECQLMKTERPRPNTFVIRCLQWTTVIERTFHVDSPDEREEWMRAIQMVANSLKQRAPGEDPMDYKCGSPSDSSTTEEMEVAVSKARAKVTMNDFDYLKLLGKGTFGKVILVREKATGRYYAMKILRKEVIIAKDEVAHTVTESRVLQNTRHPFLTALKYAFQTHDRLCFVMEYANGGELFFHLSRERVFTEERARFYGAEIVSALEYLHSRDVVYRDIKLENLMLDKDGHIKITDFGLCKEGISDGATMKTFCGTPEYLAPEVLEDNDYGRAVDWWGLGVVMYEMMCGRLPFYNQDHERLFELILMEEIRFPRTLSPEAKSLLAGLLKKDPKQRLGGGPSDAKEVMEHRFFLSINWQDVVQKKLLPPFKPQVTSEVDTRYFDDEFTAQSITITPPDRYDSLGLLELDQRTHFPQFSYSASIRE

[16] = biological target: Tyrosine-protein kinase JAK2 (Homo sapiens) (UniProt O60674); assay: Binding affinity to human JAK2 kinase domain 2 at 50 nM by cell-based competition binding assay relative to control in presence of DTT; outline: as §3
Tyrosine-protein kinase JAK2 (Homo sapiens), sequence (O60674 whole entry, the tested form may be a part): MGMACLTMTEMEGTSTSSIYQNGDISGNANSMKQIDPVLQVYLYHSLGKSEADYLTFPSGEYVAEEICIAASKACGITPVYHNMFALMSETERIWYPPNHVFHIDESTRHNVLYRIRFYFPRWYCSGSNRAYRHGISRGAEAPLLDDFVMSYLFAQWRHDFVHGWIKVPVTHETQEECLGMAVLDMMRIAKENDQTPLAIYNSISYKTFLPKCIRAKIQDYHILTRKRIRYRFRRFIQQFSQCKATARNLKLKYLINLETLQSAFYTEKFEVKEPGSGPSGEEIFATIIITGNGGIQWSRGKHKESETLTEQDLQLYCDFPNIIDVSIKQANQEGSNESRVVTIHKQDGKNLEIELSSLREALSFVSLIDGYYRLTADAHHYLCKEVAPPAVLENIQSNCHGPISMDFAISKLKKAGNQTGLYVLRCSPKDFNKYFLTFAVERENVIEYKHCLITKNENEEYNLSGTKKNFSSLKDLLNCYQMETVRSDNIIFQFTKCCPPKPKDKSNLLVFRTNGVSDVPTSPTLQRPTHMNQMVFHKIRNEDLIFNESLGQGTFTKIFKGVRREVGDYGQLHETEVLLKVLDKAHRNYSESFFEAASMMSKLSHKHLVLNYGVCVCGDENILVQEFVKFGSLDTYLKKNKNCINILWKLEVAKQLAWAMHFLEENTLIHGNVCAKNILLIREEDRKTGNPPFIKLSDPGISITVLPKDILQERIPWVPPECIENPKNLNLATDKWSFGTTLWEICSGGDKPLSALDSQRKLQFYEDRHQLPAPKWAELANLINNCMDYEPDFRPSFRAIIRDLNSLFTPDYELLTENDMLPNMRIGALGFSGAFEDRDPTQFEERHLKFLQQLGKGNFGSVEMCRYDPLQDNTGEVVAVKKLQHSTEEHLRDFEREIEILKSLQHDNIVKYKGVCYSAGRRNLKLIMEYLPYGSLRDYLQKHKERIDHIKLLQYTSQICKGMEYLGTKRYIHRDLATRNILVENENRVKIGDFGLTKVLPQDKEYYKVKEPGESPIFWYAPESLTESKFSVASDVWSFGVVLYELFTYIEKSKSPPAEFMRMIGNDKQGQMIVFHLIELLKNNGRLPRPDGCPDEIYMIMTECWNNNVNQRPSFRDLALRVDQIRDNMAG

Structure (SMILES): CO[C@@H]1[C@H](N(C)C(=O)CCC(=O)NCCC(=O)NCCC(=O)NCCC(N)=O)C[C@H]2O[C@]1(C)n1c3ccccc3c3c4c(c5c6ccccc6n2c5c31)C(=O)NC4
- Activity [1]: 0.35%
- Activity [2]: 100%
- Activity [3]: 38%
- Activity [4]: 3.2%
- Activity [5]: 61%
- Activity [6]: 14%

Structure (SMILES): CO[C@@H]1[C@H](N(C)C(=O)CCC(=O)NCCC(=O)NCCC(=O)NCCC(=O)NCCC(=O)NCCC(=O)NCCC(=O)NCCC(=O)N[C@H]2CSSC[C@@H](C(=O)NCC(N)=O)NC(=O)CNC(=O)[C@H](Cc3ccccc3)NC(=O)[C@H](C(C)C)NC(=O)[C@H](CCCNC(=N)N)NC(=O)[C@H](Cc3ccccc3)NC(=O)[C@H](C(C)C)NC2=O)C[C@H]2O[C@]1(C)n1c3ccccc3c3c4c(c5c6ccccc6n2c5c31)C(=O)NC4 ({Staurosporine-Suc-βAla-βAla-βAla-βAla-βAla-βAla-βAla}-CVFRVFGCG-NH2; disulfide 1-8)
- Activity [7]: 100%

Structure (SMILES): CO[C@@H]1[C@H](N(C)C(=O)CCC(=O)NCCC(=O)NCCC(=O)NCCC(=O)NCCC(=O)NCCC(=O)NCCC(=O)NCCC(=O)N[C@H]2CNC(=O)C[C@@H](C(N)=O)NC(=O)CNC(=O)[C@H](Cc3ccccc3)NC(=O)[C@H](C(C)C)NC(=O)[C@H](CCCNC(=N)N)NC(=O)[C@H](Cc3ccccc3)NC(=O)[C@H](C(C)C)NC2=O)C[C@H]2O[C@]1(C)n1c3ccccc3c3c4c(c5c6ccccc6n2c5c31)C(=O)NC4 ({Staurosporine-Suc-βAla-βAla-βAla-βAla-βAla-βAla-βAla}-[Dap]VFRVFGD-NH2; lactam 1-8)
- Activity [8]: 96%
- Activity [9]: 1.8%
- Activity [10]: 100%
- Activity [11]: 66%
- Activity [12]: 95%
- Activity [13]: 98%
- Activity [14]: 100%
- Activity [15]: 100%
- Activity [16]: 42%
